Screening data: PubChem BioAssay, several laboratories
Shown are actives, neighbours in structure and some others; about 10% of the full set was active somewhere.
WT yeast gro inh = growth inhibition of WT yeast, mitochondrial fusion screen | mitochondrial fusion phenotypic screen, WT strain | inhibition, % at 10 µM | 190,000 compounds, 2.1% hits | AID 1362; in the data active means inhibition above about 58%; tested in S. cerevisiae
L major viab = Leishmania major promastigote growth inhibition; Leishmania major promastigotes, resazurin fluorescence viability; AID 1063; 200,000 compounds, 9% hits; inhibition, % at 10 µM; in the data active means inhibition above about 50%;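 further: promastigotes grown with compound for 44 hours at 28 °C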
PMI act hi M6P = PMI (human) activation, high substrate. P34949. coupled PMI enzyme assay, resazurin fluorescence, 20 min; hits give high values; 1 = untreated enzyme, 0 = substrate-free blank. activation factor at 20 µM. 190,000 compounds, 0.34% hits. AID 1216;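 active means activation factor of 2 or more at 20 µM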
Target sequence (P34949 whole entry, looked up): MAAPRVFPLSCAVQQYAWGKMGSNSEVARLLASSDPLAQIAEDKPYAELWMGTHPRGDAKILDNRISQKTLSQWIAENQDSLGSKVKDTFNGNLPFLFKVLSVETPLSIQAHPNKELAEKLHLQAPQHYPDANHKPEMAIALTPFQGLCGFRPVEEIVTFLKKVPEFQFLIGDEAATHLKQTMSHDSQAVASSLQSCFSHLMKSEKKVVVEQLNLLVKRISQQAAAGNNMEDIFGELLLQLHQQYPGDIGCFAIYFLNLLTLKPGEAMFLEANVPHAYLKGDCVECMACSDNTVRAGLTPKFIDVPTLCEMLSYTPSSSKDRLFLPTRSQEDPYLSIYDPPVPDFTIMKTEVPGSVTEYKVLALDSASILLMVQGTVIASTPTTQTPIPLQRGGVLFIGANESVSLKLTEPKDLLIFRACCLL
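Test system – human PMI in coupled enzyme assay · Timing – 20 min incubation at room temperature · Detection – Diaphorase-driven resazurin-to-resorufin fluorescence, excitation 544, emission 590 nm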
PMI act = increases human mannose-6-phosphate isomerase activity. AID 1214. activation factor at 20 µM. purified human PMI, coupled resazurin fluorescence, 20 min; hits give high values; 1 = vehicle control, 0 substrate-free wells. 190,000 compounds, 0.005% hits. P34949;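 active means activation factor of 2 or more at 20 µM, relative to plate controls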
Diaphorase act = activates diaphorase or chemically reduces, flagging diaphorase assay artifacts | activation factor at 20 µM | 190,000 compounds, 0.005% hits | AID 1229 | Diaphorase/resazurin coupled assay, resorufin fluorescence, 16 min; hits give high values; 1 = vehicle wells, 0 = NADH-free wells;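 active means diaphorase activity raised at least twofold by the compound at 20 µM; inactive means activation factor below 2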
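Material: Purified diaphorase enzyme from Clostridium kluyveri | Buffer or medium: 50 mM HEPES pH 7.4 with 4.542 mM MgCl2, 0.005% Tween 20 | Times: 16 min enzyme reaction, ambient temperature | Signal: Red resorufin fluorescence at 544/590 nm excitation/emission | Measure: Increased resorufin signal from activators or reducing compounds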
Starred values were filed as active, the others as inactive; / = no result shown.

SMILES	WT yeast gro inh	L major viab	PMI act hi M6P	PMI act	Diaphorase act
Cc1cccc(NC(=S)N2CCOCC2)c1C	18	-8	1	1	0.9
O=C(NCCc1c[nH]c2ccccc12)C(=O)NCC(c1ccco1)N1CCN(c2ccccc2)CC1 (stereo not drawn)	10	89*	1	0.9	0.8
CC(C)CC(=O)NC(NCC1CCCO1)C(Cl)(Cl)Cl (stereo not drawn)	0	-8	0.9	0.7	0.9
CCC(C)c1ccccc1OCCCCN1CCCC1 (stereo not drawn)	-3	99*	1.1	1.1	0.9
CCc1nnc(NC(=O)C2Cc3ccccc3CN2S(=O)(=O)c2cccs2)s1 (stereo not drawn)	20	53*	1.1	1	0.9
CSc1ccccc1NC(=S)NC1CCCCC1	0	28	0.9	0.9	0.9
O=C(O)C1Cc2[nH]cnc2C(c2ccccc2O)N1 (stereo not drawn)	-2	-1	1	0.9	0.8
c1ccc(CSc2ccc(-c3ccco3)nn2)cc1	4	2	1	1	0.9
CCCCNS(=O)(=O)c1ccc(NC(=O)c2cccs2)cc1	7	3	1	1	0.9
CC(C)Cc1nc(S(=O)(=O)c2ccc(Cl)cc2)c(N2CCOCC2)o1	6	-8	1.2	1.1	0.9
C#CCOc1ccc(/C=C2\SC(=S)N(Cc3cccnc3)C2=O)cc1	-9	1	0.7	0.8	0.8
O=C(c1cccc(C(=O)N2CCN(c3ccccc3F)CC2)c1)N1CCN(c2ccccc2F)CC1	24	-8	1	1	0.9
Cc1[nH]n(-c2ccccc2)c(=O)c1/C=N/N1C(=O)c2cccc3cccc(c23)C1=O	4	59*	0.9	1	1
N#Cc1c(-c2ccccc2)cc(-c2ccccc2)nc1SCc1nnc(-c2ccccc2)o1	-8	60*	0.9	1	0.9
CCOC(=O)c1c(-c2cccs2)csc1NC(=O)C(C)(C)C	60*	7	1	1	1
S=C(NCCc1ccccc1)N1CCN(Cc2ccccc2)CC1	8	58*	1	0.8	0.8
CC1(C)COC(/C=C/c2cccc([N+](=O)[O-])c2)=N1	22	98*	1	1	1
COCCCNC(=O)CC(NS(=O)(=O)c1ccc(Cl)cc1)c1ccc(OC)cc1 (stereo not drawn)	-4	2	1	1	0.9
Cc1ncc([N+](=O)[O-])n1CCOC(=O)c1ccc(Cl)cc1Cl	22	-1	1	1	0.9
NC(=O)C1CCN(C(=O)CN2CCCc3ccccc32)CC1	-1	-2	2*	1.5	0.9
CC1CCCN(CCOCCOc2ccc(Br)cc2Cl)C1 (stereo not drawn)	40	97*	1	1	0.8
CCOC(=O)C1CCN(Cc2cnc(Oc3ccc(OC)cc3)s2)CC1	50	93*	1	1	1.1
COc1ccc(NC(=S)N2CCN(C/C=C/c3ccccc3)CC2)cc1	15	86*	0.9	0.8	0.8
CN1CCN(C2=C(Cl)C(=O)N(CCc3ccccc3)C2=O)CC1	5	93*	1	0.9	0.8
O=C(O)c1ccc(Br)cn1	-2	-2	1.2	1.1	0.8
SMILES	WT yeast gro inh	L major viab	PMI act hi M6P	PMI act	Diaphorase act
O=C(CSCc1cccc(Cl)c1)N1CCN(Cc2ccc3c(c2)OCO3)CC1	42	91*	1	1	0.9
CN(c1ccccc1)S(=O)(=O)c1cccc(NC(=O)CSc2nncn2C)c1	-7	57*	1.4	1.2	1
c1ccc(-c2nnc(CSc3ccc4c(c3)OCCO4)o2)cc1	-14	-4	1	0.9	0.4
Cc1ccc(NC(=O)CSc2nn(-c3ccc(Cl)cc3)c(=S)s2)cc1S(=O)(=O)N(C)C	-3	97*	1	0.9	0.9
CCCn1c2c(c(O)c(C(=O)Nc3nccs3)c1=O)CCCC2	76*	4	1	1	0.7
O=C(NCc1ccco1)/C(=C/c1cccc(C(F)(F)F)c1)c1nc2ccccc2[nH]1	-7	80*	1.1	1.1	0.8
CCOc1cc(CNCCO)cc(Br)c1OCc1ccc(Cl)cc1	11	101*	1.1	1.1	1.1
COc1ccc(C(=O)c2ccc(OC)c(Br)c2)cc1Br	4	-2	1.1	1.1	0.6
COc1cccc(-c2nnc(NC(=O)c3ccc(S(=O)(=O)N4CCOCC4)cc3)o2)c1	-18	96*	1.1	1	0.9
Cc1ncc(CN2CCCC(CCC(=O)NCc3ccccc3F)C2)s1 (stereo not drawn)	6	77*	0.9	0.9	0.9
Cc1ccc(C2CC(c3ccccc3)=NN2C(=S)Nc2ccccc2)o1 (stereo not drawn)	-14	69*	0.8	0.5	0.2
O=C(Nc1cc2c(oc1=O)CCCC2=O)c1ccc(Cl)cc1	-6	-4	0.9	1	0.8
Cc1ccc(C2(c3ccc(C)cc3)CC2C(=O)Nc2ccc([N+](=O)[O-])cc2O)cc1 (stereo not drawn)	88*	100*	0.9	1	0.8
CSCCC(NC(=O)OC(C)(C)C)C(=O)NC(C(=O)NC(CC(C)C)C(N)=O)C(C)C (stereo not drawn)	9	5	1.2	1.1	1.1
O=C(c1ccco1)N1CCN(CCCCOc2cccc3ccccc23)CC1	39	88*	1.1	1.1	0.9
COCCNCC(=O)Nc1ccc(OC(F)(F)F)cc1	-9	-9	1.1	1	0.9
Cc1cc(=O)oc2cc(OCC(=O)N3CCN(C(=O)c4ccco4)CC3)ccc12	-5	-6	1.1	1.1	0.9
O=C(c1ccc(S(=O)(=O)Cc2cc(F)ccc2F)c([N+](=O)[O-])c1)N1CCCC1	7	18	0.9	1.1	0.9
Brc1ccc(CN2CCN(c3ccccn3)CC2)s1	2	-1	0.9	0.9	0.8
Cc1ccccc1-n1nc(CSc2nc3ccccc3[nH]2)c(-c2ccccc2)c1N	35	19	1	0.9	0.8
Cc1ccc2cc(CN(C(=O)c3ccco3)c3ccccc3C)c(=O)[nH]c2c1	96*	9	1	1.1	0.9
OC1CCN(Cc2cccc(Oc3ccccc3)c2)CC1	1	100*	1	1	0.9
O=c1c2[nH]c3ccccc3c2ncn1C1CCCCC1	1	36	1	1	1
Cc1ccc(NC(=O)C2CCCN(C(=O)c3ccc(Cl)cc3)C2)c(C)c1 (stereo not drawn)	5	7	0.9	0.9	0.9
O=C(O)c1ccccc1/C=N/N1CCN(C2c3ccccc3-c3ccccc32)CC1	-2	-3	0.8	0.8	0.7
O=C(/C=C/c1ccccc1)Nc1ccc(Cl)cn1	4	-1	0.7	0.9	0.9
O=C(CSc1nnc2scc(-c3ccccc3)n12)Nc1ccc2c(c1)OCCO2	73*	-7	1	0.9	0.9
COc1ccc(S(=O)(=O)N2Cc3ccccc3CC2C(=O)Nc2nccs2)cc1OC (stereo not drawn)	2	8	0.9	0.9	0.9
